Published values of several laboratories.
Lines come from different studies, so protocols differ.
Target: Dual specificity tyrosine-phosphorylation-regulated kinase 1A (DYRK1A, Homo sapiens, UniProt Q13627)

SMILES | assay | conditions | endpoint | value
O=C(Nc1cccnn1)N1CC(C/C=C/c2cncc(Oc3ccc(C(F)(F)F)cn3)n2)C1 | cell-free assay, competition with immobilised ligand | 1 µM | remaining binding | 75%
O=C(O)c1ccc2c(c1)nc(NCCc1cccc(Cl)c1)c1ccncc12 | enzyme activity, inhibitor, radiometric | 1 µM | remaining activity | 17%
CN([C@@H]1CCc2c(CC(=O)O)c3cc(S(C)(=O)=O)ccc3n2C1)S(=O)(=O)c1ccc(F)cc1 | cell-free assay, competition with immobilised ligand | 1 µM | remaining binding | 81%
O=C(O)c1ccc2c(c1)nc(NCCc1cccc(Cl)c1)c1ncncc12 | enzyme activity, inhibitor, radiometric | 1 µM | remaining activity | 44%
COc1cc2ncnc(Nc3ccc(Oc4ccccc4)cc3C)c2cc1OC | enzyme activity, inhibitor | 1 µM | inhibition | -1%
O=C(O)c1ccc2c(c1)nc(Nc1ccccc1)c1ncncc12 | enzyme activity, inhibitor, radiometric | 1 µM | remaining activity | 3%
CC1(C)NC(=O)c2[nH]c3c(Cl)c(Cl)ccc3c2C1C#N (stereo not shown) | thermal stability, DSF | 10 µM | ΔTm | 2.6 °C
COCCOc1nc(-c2ccc(Cl)nc2)nc2c1CN(C(=O)c1ncn3ccccc13)CC2 | cell-free assay, competition with immobilised ligand | 0.1 µM | remaining binding | 78%
Cc1cc(NC(=O)c2cccc3cc(-c4cccc5[nH]nc(N)c45)ccc23)ccc1F | enzyme activity, inhibitor | 0.1 µM | activity vs control | 110%
O=C1Nc2ccc(Cl)cc2C1=Cc1cc(Cl)c(O)c(Cl)c1 | cell-free assay | 0.5 µM | remaining signal | 95.6%
O=C(O)c1ccc2c(c1)nc(NCc1ccccc1)c1ncncc12 | enzyme activity, inhibitor, radiometric | 1 µM | remaining activity | 61%
CC(=O)N1CCC(c2ccc(C(=O)NC(=N)N)cc2C(F)(F)F)CC1 | cell-free assay, competition with immobilised ligand | 1 µM | remaining binding | 74%
Cn1c2c(c3ccc(Cl)c(Cl)c31)C(C#N)C(C)(C)NC2=O (stereo not shown) | thermal stability, DSF | 10 µM | ΔTm | 3.2 °C
CNc1cccc2cc(C(=O)Nc3ccc(C(=O)O)cc3)c(=O)[nH]c12 | enzyme activity, inhibitor | 10 µM | inhibition | 28%
Cc1c[nH]c2nccc(Oc3c(F)cc(Nc4cc(Cl)nc(N)n4)cc3F)c12 | cell-free assay, competition with immobilised ligand | 0.1 µM | remaining binding | 88%
O=C(O)c1ccc2c(c1)nc(Nc1ccc(F)c(Cl)c1)c1ncncc12 | enzyme activity, inhibitor, radiometric | 1 µM | remaining activity | 1%

SMILES | assay | conditions | endpoint | value
Cn1c2c(Cl)c(Cl)ccc2c2cn[nH]c(=O)c21 | thermal stability, DSF | 10 µM | ΔTm | 1.3 °C
CN(C)C1CCN(CC#Cc2nn(C3CCCC3)c3nc(NCc4ccccc4)ncc23)C1 (stereo not shown) | enzyme activity, inhibitor, FRET | 1 µM | inhibition | 4%
CCN(CC)CCNC(=O)c1c(C)[nH]c(/C=C2\C(=O)Nc3ccc(F)cc32)c1C | cell-free assay | 0.5 µM | remaining signal | 56.9%
O=C1NC(c2ccccn2)Sc2ccccc21 (stereo not shown) | cell-free assay, competition with immobilised ligand | 1 µM | remaining binding | 100%
O=C(O)c1ccc2c(c1)nc(Nc1ccc3ccccc3c1)c1ncncc12 | enzyme activity, inhibitor, radiometric | 1 µM | remaining activity | -1%
Nc1ncnc2occ(-c3ccc(NC(=O)Nc4cc(C(F)(F)F)ccc4F)cc3)c12 | cell-free assay | 20 µM | remaining signal | 58%
Cc1ccc(C(=O)Nc2ccc(CN3CCN(C)CC3)c(C(F)(F)F)c2)cc1C#Cc1cnc2cccnn12 | cell-free assay | 23.5 nM | remaining signal | 81%
Cn1c2c(Cl)c(Cl)ccc2c2cc[nH]c(=O)c21 | thermal stability, DSF | 10 µM | ΔTm | 2.6 °C
O=C(O)c1ccc2c(c1)nc(Nc1cccc(F)c1)c1ncncc12 | enzyme activity, inhibitor, radiometric | 1 µM | remaining activity | 1%
Cn1cncc1C1=CN(c2ncnc3[nH]cnc23)CCS1 | enzyme activity, inhibitor, radiometric | 2 µM | inhibition | 95.4%
O=C1NC(=O)c2cc(Nc3ccc(F)cc3)c(Nc3ccc(F)cc3)cc21 | cell-free assay | 0.5 µM | remaining signal | 95.6%
O=S(=O)(NC1CCC(c2cc(F)ccc2F)(S(=O)(=O)c2ccc(Cl)cc2)CC1)C(F)(F)F (stereo not shown) | cell-free assay, competition with immobilised ligand | 1 µM | remaining binding | 78%
N#Cc1cccc(Nc2nc3cc(C(=O)O)ccc3c3cnccc23)c1 | enzyme activity, inhibitor, radiometric | 1 µM | remaining activity | -1%
CCN1/C(=C/C(C)=O)Sc2ccc(OC)cc21 | cell-free assay | 0.5 µM | remaining signal | 28.9%
O=C(O)c1cc(-c2ccc(C3CCNCC3)cc2)c2ccc(-c3ccc(C(F)(F)F)cc3)cc2c1 | cell-free assay, competition with immobilised ligand | 1 µM | remaining binding | 100%
